Ecoli rRNA inh: reduced GFP signal of wild-type E. coli, primary screen, bacterial rRNA inhibitor project, GFP/RFP fluorescence, OD600, single point; 350,000 compounds, 1.6% hits; GFP signal change (wild-type ribosome), % (no concentration beside the values); E. coli WT GFP vs humanized-ribosome RFP mutants, 24 h; stronger effect = lower value; DMSO median 0, no signal -100;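 active = significant combined selectivity score with lowered wild-type GFP, culture density cut under 30%, mutant RFP and density less affected; inactive = any of these conditions unmet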
FN deposit inh: inhibitors of fibronectin matrix deposition, primary screen, AH1F cells, Alexa488-fibronectin fluorescence, plate reader | AH1F fibroblasts, overnight | inhibition, % at 12.6 µM | 350,000 compounds, 0.086% hits | AID 743247, 2014;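 active = mean inhibition across replicates of 30% or more, regardless of how many single replicates reach that level; inconclusive = mean under 30% yet at least half of replicates reach 30%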
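Measured by – fluorescence 485/525 nm · System – AH1F fibroblast monolayer, labelled fibronectin deposition · Amount – 10000 cells per well · Buffer or medium – serum-reduced DMEM (2% serum) · Doses – single dose, pinned · Also added – fluorescent fibronectin at 24 nM final · Schedule – 1 h cell attachment, overnight exposure to compound and label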
Env fusion inh: inhibitors of HIV-1 Env-driven cell-cell fusion, primary screen, HeLa-JRFL effector, CEM21 target cells, luciferase. inhibition, % at 12.3 µM. 360,000 compounds, 1.1% hits. AID 651610, 2012;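 active = mean replicate inhibition score of at least 50 and every replicate individually at or above 50; inconclusive = only one of the two criteria met; inactive = mean below 50 and not all replicates reaching 50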
PGC1a acetyl inh: inhibitors of PGC1a acetylation signal, primary screen, cell-based, U2OS, AlphaScreen, inhibitor mode. AlphaScreen anti-acetyl-lysine; with virally co-expressed GCN5 acetyltransferase. inhibition, % at 15.6 µM. 350,000 compounds, 0.17% hits. AID 651687, 2012;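 active = every replicate shows inhibition of at least 40%; inconclusive = mean inhibition at least 40% but some replicate below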
DENV2 CPE rescue: inhibitors of DENV2 cytopathic effect, primary screen, cell-based, plate reader, single concentration; DENV2-infected cells, cytopathic effect rescue; CPE inhibition, % at 9.99 µM; 350,000 compounds, 1.7% hits; AID 651640, 2012; in the data active = CPE inhibition above about 20%, passing the limit was not always enough; inconclusive = no clear call, values can overlap the other calls; tested in BHK-21 cells
PglD inh: C. jejuni PglD acetyltransferase inhibitors, primary screen, biochemical, DTNB colorimetric, single point; UDP-N-acetylbacillosamine N-acetyltransferase PglD (Campylobacter jejuni); purified PglD enzyme, DTNB colorimetric CoA detection; inhibition, % at 12.5 µM; 360,000 compounds, 0.098% hits; in the data active = inhibition above about 16%, passing the limit was not always enough; inconclusive = no clear call, values can overlap the other calls
Large screens that a line does not name were inactive; ! = not confirmed by another sample; [ ] = remark or other dose. This is a sample that favours compounds with a hit; in the whole collection about 3.5% have one here.

Cc1cccc(S(=O)(=O)N(C)C[C@H]2OCc3cn(nn3)CCCC(=O)N([C@H](C)CO)C[C@H]2C)c1	none
CC(C)CC#Cc1ccc([C@@H]2[C@@H](CO)N3C(=O)CN(C(=O)CN4CCOCC4)C[C@@H]23)cc1	none (no result: FN deposit inh, Env fusion inh, PglD inh)
C[C@@H]1CN([C@H](C)CO)C(=O)c2cc(NC(=O)Nc3ccccc3)ccc2O[C@@H]1CN(C)S(=O)(=O)c1cccs1	none (no result: FN deposit inh)
COc1cc(/C=C/C(=O)OCC(=O)N2CCCc3ccccc32)ccc1O	none (no result: Ecoli rRNA inh)
O=C(Cc1ccccc1)N1CC(=O)N2[C@H](CO)[C@@H](c3ccc(C#Cc4ccccc4)cc3)[C@H]2C1	none (no result: FN deposit inh, Env fusion inh, PglD inh)
C[C@H]1CN([C@@H](C)CO)S(=O)(=O)c2ccc(Br)cc2O[C@@H]1CN(C)Cc1cncnc1	none (no result: FN deposit inh)
S=C(Nc1ccc(N2CCOCC2)cc1)Nc1ccc2snnc2c1	Ecoli rRNA inh -20 (no result: FN deposit inh, PGC1a acetyl inh, PglD inh)
N#Cc1c(NC(=O)CSc2nnc(-c3ccncc3)n2CC2CCCO2)sc2c1CCCC2 (centres undefined)	none (no result: Ecoli rRNA inh, DENV2 CPE rescue)
CC1=NN(c2ccccc2)C(=O)/C1=C\C=C\c1ccccc1	none
Cc1ccc(S(=O)(=O)N[C@@H]2C=C[C@H](CC(=O)NCc3ccc(Cl)c(Cl)c3)O[C@@H]2CO)cc1	none (no result: Env fusion inh, PglD inh)
[N-]=[N+]=NCc1ccccc1C[C@@]1(C(=O)NCC(O)CO)N=C(c2ccc(OCCCO)cc2)O[C@@H]1c1ccccc1 (some centres undefined)	none (no result: Ecoli rRNA inh, FN deposit inh, PGC1a acetyl inh)
C[C@H]1CN([C@@H](C)CO)C(=O)c2cccc(NC(=O)Nc3ccccc3)c2O[C@H]1CN(C)Cc1ccc(C(=O)O)cc1	none (no result: FN deposit inh, Env fusion inh)
Cc1ccc(S(=O)(=O)N(C)C[C@@H]2Oc3ccc(NC(=O)Nc4ccc(C(F)(F)F)cc4)cc3CC(=O)N([C@H](C)CO)C[C@@H]2C)cc1	Env fusion inh 76[16.7 µM]
O=C(CNCc1ccc(Cl)cc1)Nc1ccc(C(=O)N2CCCCC2)cc1	none (no result: PGC1a acetyl inh)
O=C(CN1CCCCC1)Nc1nc(-c2ccc(F)c(F)c2)cs1	none
C[C@@H]1CN([C@@H](C)CO)C(=O)c2cccc(NS(=O)(=O)c3ccccc3)c2O[C@@H]1CN(C)Cc1ccncc1	none (no result: FN deposit inh)
CN1CCN(C(=O)C[C@H]2CC[C@H]3[C@@H](COC[C@H](O)CN3S(=O)(=O)c3cccc(Cl)c3)O2)CC1	none (no result: Env fusion inh)
C[C@H](CO)N1C[C@H](C)[C@@H](CN(C)Cc2cncnc2)Oc2ncc(C#CC3(O)CCCC3)cc2C1=O	none
CC(=O)N1CC(C)Sc2ccc(S(=O)(=O)NCCc3ccccc3)cc21 (centres undefined)	Ecoli rRNA inh -25
COc1ccc(CCNC(=O)[C@@H]2c3ccccc3C(=O)N(CC34CC5CC(CC(C5)C3)C4)[C@H]2c2ccc(CO)cc2)cc1	none (no result: Ecoli rRNA inh, FN deposit inh)
Cc1c(NC(=O)c2ccc(-c3ccc([N+](=O)[O-])cc3Cl)o2)c(=O)n(-c2ccccc2)n1C	Ecoli rRNA inh -22 (no result: PglD inh)
CCC(=O)N1[C@H](CO)[C@@H](c2ccccc2)[C@@H]1CN(C)C(=O)c1cccc(F)c1	none (no result: Env fusion inh)
C[C@@H]1CCCCO[C@@H](CN(C)Cc2ccc(C(F)(F)F)cc2)[C@@H](C)CN([C@H](C)CO)C(=O)c2cc(NC(=O)c3ccccc3)ccc2O1	DENV2 CPE rescue 25.1 (no result: FN deposit inh)
N#C[C@@H]1[C@@H](c2ccc(-c3cncnc3)cc2)[C@H](CO)N1C(=O)C1CCCC1	DENV2 CPE rescue 23
C[C@H]1CN([C@@H](C)CO)C(=O)Cc2cc(NC(=O)NC3CCCCC3)ccc2O[C@@H]1CN(C)Cc1ccc(C(=O)O)cc1	none (no result: FN deposit inh, Env fusion inh)
CCC(=O)N1CCC1(C)C(=O)Nc1cccc(OC)c1OC (centres undefined)	Env fusion inh 58
C[C@H]1CN([C@@H](C)CO)C(=O)c2cccc(NC(=O)C3CCOCC3)c2O[C@H]1CN(C)CC1CCCCC1	DENV2 CPE rescue 44
C#Cc1ccc([C@H]2C=C(C(=O)OCC=C)O[C@@H](OCC)[C@@H]2CCCO)cc1	DENV2 CPE rescue 49!
C#CCOCCOCCOCCNc1nc(N2CCOCC2)nc(N2CCN(C(=O)[C@H](Cc3ccc(O)cc3)n3cc([C@@H](N)CC(C)C)nn3)CC2)n1	DENV2 CPE rescue 20
O=C(C[C@H]1C=C[C@H](NC(=O)Nc2cc(F)ccc2F)[C@H](CO)O1)NCCCN1CCOCC1	none
Cc1ccc(S(=O)(=O)N(C)C[C@H]2Oc3ncc(Br)cc3C(=O)N([C@@H](C)CO)C[C@@H]2C)cc1	Env fusion inh 77.4[16.7 µM] (no result: FN deposit inh)
Cc1nonc1C(=O)N/N=C/c1ccc(O)cc1O	Ecoli rRNA inh -22
CN1C(=O)c2cc(NC(=O)c3cscn3)ccc2OC[C@H]2O[C@H](CC(=O)NCc3ccc(Cl)c(Cl)c3)CC[C@H]21	Env fusion inh 68[16.7 µM]
COc1ccc(N(CC(=O)N2CCC(Cc3ccccc3)CC2)S(C)(=O)=O)cc1	Ecoli rRNA inh -21 (no result: PglD inh)
Cn1c(=O)oc2cc(S(=O)(=O)CCC(=O)N3CCN(c4ccccc4F)CC3)ccc21	none
C[C@@H]1CN([C@H](C)CO)C(=O)c2cccc(NS(=O)(=O)c3ccccc3)c2O[C@@H]1CN(C)Cc1ccc(Cl)c(Cl)c1	Env fusion inh 81[16.7 µM] (no result: FN deposit inh)
COc1ccc(-n2c(SCC(=O)NCC3CCCO3)nc3c([nH]c4ccccc43)c2=O)cc1 (centres undefined)	none (no result: PGC1a acetyl inh, PglD inh)
CCCN(C)C[C@@H]1Oc2cc(-c3ccccc3C)ccc2S(=O)(=O)N([C@@H](C)CO)C[C@H]1C	none (no result: DENV2 CPE rescue, PglD inh)
CNC[C@H]1Oc2ccc(NC(=O)Cn3cnnn3)cc2C(=O)N([C@@H](C)CO)C[C@H]1C	DENV2 CPE rescue 32 (no result: Env fusion inh)
O=C(Cc1cccc(NC(=O)C2CCCN(C(=O)C3CCCC3)C2)c1)Nc1cccc(C(=O)N2CCOCC2)c1 (centres undefined)	none
CC1CC(C)(C)NC(=S)N1CCCC(=O)Nc1ccc(Br)cc1 (centres undefined)	Ecoli rRNA inh -37
CCC(CC)COC(=O)C1=C(C)NC(=O)NC1c1cccc([N+](=O)[O-])c1 (centres undefined)	Env fusion inh 62
Cc1ccc2nc(-c3cccc(Br)c3)c(Cc3ccsc3)n2c1	DENV2 CPE rescue 24 (no result: PGC1a acetyl inh, PglD inh)
CCOc1ccc(/C=N/NC(=O)c2cc(-c3cccn3C)n[nH]2)cc1	Ecoli rRNA inh -26.1 (no result: PglD inh)
CCOc1ccc(OCC)c(NC(=O)CSc2nc3c(c(=O)n(C)c(=O)n3C)n2CC)c1	none (no result: Ecoli rRNA inh, FN deposit inh, DENV2 CPE rescue)
COc1ccc(CCN(C)C(=O)c2cc(-c3ccc(C)cc3)nc3ccccc23)cc1OC	none (no result: PGC1a acetyl inh)
COc1ccc(CNC(=O)C[C@@H]2CC[C@H](NC(=O)c3ccc4c(c3)OCO4)[C@@H](CO)O2)cc1	none
C[C@@H]1CCCCO[C@H](CN(C)Cc2ccc(C(F)(F)F)cc2)[C@@H](C)CN([C@@H](C)CO)C(=O)c2cc(NC(=O)Nc3ccccc3)ccc2O1	none
O=C1NC(=Nc2ccc(O)cc2)S/C1=C\C=C\c1ccco1	Ecoli rRNA inh -24 (no result: PGC1a acetyl inh, PglD inh)
O=C(Cc1ccccn1)N1CC(=O)N2[C@H](C1)[C@@H](c1ccc(C#CC3CCCCC3)cc1)[C@@H]2CO	none (no result: Env fusion inh, PglD inh)
COc1ccc(-c2cc(C(=O)N(C)Cc3ccc(F)cc3)c3ccccc3n2)cc1OC	Ecoli rRNA inh -28 (no result: PGC1a acetyl inh)
Cc1ccc(NC(=O)c2ncn(CCCNCCCN(C)C)n2)cc1C	none
COc1ccc2c3c([nH]c2c1)[C@H](CO)N(Cc1ccccc1F)CC31CN(C(=O)C2CCC2)C1	none (no result: FN deposit inh, Env fusion inh, PglD inh)
Cc1cccc(Cl)c1OCCN1CCCC1	DENV2 CPE rescue 70

Assay outcomes from PubChem BioAssay.
